Data taken from ChEMBL document CHEMBL1124333, “Prostaglandin photoaffinity probes: synthesis and biological activity of azide-substituted 16-phenoxy- and 17-phenyl-PGF2 alpha prostaglandins” (J Med Chem, 1989).

Columns and labels:
[1] = biological target: T1, Prostaglandin F2-alpha receptor (Bos taurus, UniProt P37289); experiment: Binding potency towards Prostaglandin F2 alpha receptor (competitive binding) with natural [3H]-PGF 2 alpha in bovine corpora lutea plasma membranes (BCLM)
Summary of the method: (§1)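 Bovine corpora lutea were homogenized in ice-cold 10 mM Tris-HCl pH 7.0 with 250 mM sucrose, 1 mM CaCl2, BSA, indomethacin, DTT and protease inhibitors. Membranes were pelleted at 17339g and resuspended at about 1-2 mg protein/mL. They were diluted 1:1 with serum-free culture medium and incubated 90 min, to equilibrium, with [3H]PGF2α and competitor.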

[2] = Relative ratio in comparison with PGF2-alpha in bovine corpus lutea membranes; format: cell membranes
[3] = Relative ratio in comparison with PGF2-alpha in ovine luteal cells; format: cell-based
[4] = biological target: T1, Prostaglandin F2-alpha receptor; experiment: Binding potency towards PGF-2 alpha receptor (competitive binding) with natural [3H]-PGF 2 alpha in bovine corpora lutea plasma membranes (BCLM); summary of the method: as §1
[5] = Relative ratio in comparison with PGF2-alpha

T1 sequence (P37289 whole entry): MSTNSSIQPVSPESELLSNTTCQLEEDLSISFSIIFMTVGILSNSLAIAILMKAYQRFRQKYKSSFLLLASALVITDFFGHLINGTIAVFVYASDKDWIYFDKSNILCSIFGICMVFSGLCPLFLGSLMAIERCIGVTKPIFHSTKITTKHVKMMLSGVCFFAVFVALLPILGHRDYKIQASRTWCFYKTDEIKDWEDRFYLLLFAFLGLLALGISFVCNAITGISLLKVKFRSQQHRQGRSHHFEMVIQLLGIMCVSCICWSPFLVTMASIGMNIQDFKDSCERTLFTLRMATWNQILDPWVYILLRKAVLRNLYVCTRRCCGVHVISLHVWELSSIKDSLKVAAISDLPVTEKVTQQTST

Row | IC50 [1] [µM] | Ratio [2] | IC50 [4] [µM] | Ratio [5] | Structure (SMILES) | Ratio [3]
1 | 120 | 860 |  |  | [N-]=[N+]=Nc1ccc(OC[C@H](O)/C=C/[C@@H]2[C@@H](C/C=C\CCCC(=O)O)[C@@H](O)C[C@H]2O)c(O)c1 | 
2 | 7 | 50 |  |  | [N-]=[N+]=Nc1ccc(CC[C@H](O)/C=C/[C@@H]2[C@@H](C/C=C\CCCC(=O)O)[C@@H](O)C[C@H]2O)cc1I | 8.1
3 | 220 | 1600 |  |  | [N-]=[N+]=Nc1ccc(CC[C@H](O)/C=C/[C@@H]2[C@@H](C/C=C\CCCC(=O)O)[C@@H](O)C[C@H]2O)c(O)c1 | 140
4 |  | 14 | 2 |  | COC(=O)CCC/C=C\C[C@@H]1C(/C=C/[C@@H](O)CCc2ccccc2)[C@H](O)C[C@@H]1O (stereo not given in full) | 
5 |  | 360 | 50 |  | COC(=O)CCC/C=C\C[C@@H]1C(/C=C/[C@H](O)CCc2ccccc2)[C@H](O)C[C@@H]1O (stereo not given in full) | 
6 | 68 |  |  | 490 | [N-]=[N+]=Nc1ccc(CC[C@@H](O)/C=C/[C@@H]2[C@@H](C/C=C\CCCC(=O)O)[C@@H](O)C[C@H]2O)cc1I | 
7 |  |  |  |  | [N-]=[N+]=Nc1cc(O)cc(OC[C@H](O)/C=C/[C@@H]2[C@@H](C/C=C\CCCC(=O)O)[C@@H](O)C[C@H]2O)c1 | 250
